In ChEMBL document CHEMBL2380222, “Arylsulfonamide pyrimidines as VLA-4 antagonists” (Bioorg Med Chem Lett, 2013):
Calls of active or inactive are those of the source. The calls are words filed in the database; no cut-off is given here.

Columns and labels:
[1] = AUC in po dosed Sprague-Dawley rat; type: ADME, organism-based; details: plasma
[2] = Inhibition of VLA-4 (unknown origin) binding to VCAM-1 in human Jurkat TM cells after 30 mins by fibronectin mediated cell adhesion assay; type: cell-based
Summary of the method: (§1)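 Calcein-labelled Jurkat TM cells (10^5/well) in Hepes 20 mM, NaCl 140 mM, CaCl2 1 mM, MgCl2 1 mM, 0.3% BSA with activating anti-α4 TS2/16. Cells were preincubated 30 min on wet ice with anti-α5 (5 µg/ml) and a compound dose–response, then bound 35 min at 37 °C, 5% CO2 to human plasma fibronectin-coated wells. Wells were washed 3× and read by fluorescence to give IC50.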

[3] = Plasma concentration in po dosed Sprague-Dawley rat after 12 hrs; type: ADME, organism-based
[4] = AUC in iv dosed Sprague-Dawley rat; type: ADME, organism-based; details: plasma
[5] = Oral bioavailability in Sprague-Dawley rat; type: ADME, organism-based; details: in vivo
[6] = Inhibition of VLA-4 in rat serum binding to VCAM-1 in human Jurkat TM cells after 30 mins by fibronectin mediated cell adhesion assay; type: cell-based; details: 0.5 h
Summary of the method: (§2)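 Cells were preincubated 30 min on wet ice with anti-α5 (5 µg/ml) and a compound dose–response, then allowed to bind 35 min at 37 °C, 5% CO2 to human plasma fibronectin-coated wells. Wells were washed 3× and read by fluorescence to give IC50.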

[7] = system: Mus musculus; assay: Inhibition of Eos influx in Black/6 mouse acute pulmonary cellular influx model at 10 mg/kg, po bid administered 1hr prior and 12 hrs post ova/alum challenge on day 28 and 29 relative to alpha4 antibody PS/2; type: functional
Summary of the method: (§3)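 Female Black/6 mice were sensitized i.p. with ova/alum on day 1, boosted on day 14, and challenged with aerosolized ova on days 28 and 29. Compound was given by oral gavage (5 ml/kg) twice daily on days 28–29, 1 h before and 12 h after challenge. BAL was collected on day 30, 48 h after the first challenge. Eosinophil influx was reported as % inhibition against vehicle or against PS/2 (anti-α4, 10 mg/kg iv, 2 h before first challenge).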

[8] = system: Mus musculus; assay: Inhibition of Eos influx in Black/6 mouse acute pulmonary cellular influx model at 10 mg/kg, po bid administered 1hr prior and 12 hrs post ova/alum challenge on day 28 and 29 relative to vehicle-treated control; type: functional; summary of the method: as §3
[9] = Inhibition of VLA-4 in mouse serum binding to VCAM-1 in human Jurkat TM cells after 30 mins by fibronectin mediated cell adhesion assay; type: cell-based; details: 0.5 h
[10] = Inhibition of VLA-4 in human serum binding to VCAM-1 in human Jurkat TM cells after 30 mins by fibronectin mediated cell adhesion assay; type: cell-based; details: 0.5 h; summary of the method: as §2
[11] = Inhibition of VLA-4 binding to VCAM-1 in human Jurkat TM cells after 30 mins by fibronectin mediated cell adhesion assay using BSA; type: cell-based; summary of the method: as §1
[12] = system: Mus musculus; assay: Inhibition of Eos influx in Black/6 mouse acute pulmonary cellular influx model at 3 mg/kg, po bid administered 1hr prior and 12 hrs post ova/alum challenge on day 28 and 29 relative to vehicle-treated control; type: functional; summary of the method: as §3
[13] = system: Mus musculus; assay: Inhibition of Eos influx in Black/6 mouse acute pulmonary cellular influx model at 3 mg/kg, po bid administered 1hr prior and 12 hrs post ova/alum challenge on day 28 and 29 relative to PS/2; type: functional; summary of the method: as §3
[14] = system: Rattus norvegicus; assay: Antiarthritic activity in Lewis rat collagen induced arthritis model assessed as cartilage destruction at 3 to 30 mg/kg, po bid for 21 days; type: functional, organism-based
Summary of the method: (§4)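 Female Lewis rats developing type II collagen arthritis were dosed prophylactically by oral gavage, bid, at 3, 10 or 30 mg/kg for 21 days. A separate arm received methotrexate 0.05 mg/kg po qd, alone or combined. Read-outs were ankle caliper measurements as AUC, terminal hind paw weights, body weight and ankle/knee histology. Only animals with definite clinical and histopathologic disease were analysed.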

[15] = biological target: Integrin alpha-L/beta-2 (LFA-1) (Homo sapiens, UniProt P05107+P20701); assay: Inhibition of integrin alphaLbeta2 (unknown origin) binding to ICAM in human 8866 cells after 30 mins by ICAM mediated cell adhesion assay
Integrin alpha-L/beta-2 (LFA-1), sequence (P20701 whole entry): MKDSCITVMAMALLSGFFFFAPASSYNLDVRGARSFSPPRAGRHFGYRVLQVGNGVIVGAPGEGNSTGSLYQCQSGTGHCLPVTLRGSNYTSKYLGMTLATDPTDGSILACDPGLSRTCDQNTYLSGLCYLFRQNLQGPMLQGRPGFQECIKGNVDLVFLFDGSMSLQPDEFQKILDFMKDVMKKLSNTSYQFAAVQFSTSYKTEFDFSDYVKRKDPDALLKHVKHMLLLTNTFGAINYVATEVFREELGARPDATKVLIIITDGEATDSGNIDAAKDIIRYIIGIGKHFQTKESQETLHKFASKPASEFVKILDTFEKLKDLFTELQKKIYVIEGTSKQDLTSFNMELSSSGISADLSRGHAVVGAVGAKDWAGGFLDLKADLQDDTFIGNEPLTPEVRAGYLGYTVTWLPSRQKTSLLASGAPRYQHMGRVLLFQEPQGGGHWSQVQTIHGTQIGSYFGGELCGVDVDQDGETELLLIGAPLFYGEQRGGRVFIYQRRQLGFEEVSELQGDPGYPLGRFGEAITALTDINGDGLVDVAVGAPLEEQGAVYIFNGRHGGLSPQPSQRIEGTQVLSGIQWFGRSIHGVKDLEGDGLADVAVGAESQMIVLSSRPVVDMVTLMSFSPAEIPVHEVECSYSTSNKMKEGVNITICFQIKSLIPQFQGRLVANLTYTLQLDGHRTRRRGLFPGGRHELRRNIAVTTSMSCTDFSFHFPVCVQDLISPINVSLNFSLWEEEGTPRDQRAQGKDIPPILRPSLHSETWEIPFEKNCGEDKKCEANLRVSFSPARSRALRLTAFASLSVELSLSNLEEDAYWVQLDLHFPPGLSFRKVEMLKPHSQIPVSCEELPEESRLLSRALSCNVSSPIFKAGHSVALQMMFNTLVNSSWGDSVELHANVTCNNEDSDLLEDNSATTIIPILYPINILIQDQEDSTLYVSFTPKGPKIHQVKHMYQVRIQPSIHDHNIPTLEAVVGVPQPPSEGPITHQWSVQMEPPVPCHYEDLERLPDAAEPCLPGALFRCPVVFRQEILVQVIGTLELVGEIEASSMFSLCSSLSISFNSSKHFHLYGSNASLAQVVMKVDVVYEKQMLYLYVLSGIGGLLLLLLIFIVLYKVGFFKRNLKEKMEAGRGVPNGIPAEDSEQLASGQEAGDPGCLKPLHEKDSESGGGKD
Integrin alpha-L/beta-2 (LFA-1), sequence (P05107 whole entry): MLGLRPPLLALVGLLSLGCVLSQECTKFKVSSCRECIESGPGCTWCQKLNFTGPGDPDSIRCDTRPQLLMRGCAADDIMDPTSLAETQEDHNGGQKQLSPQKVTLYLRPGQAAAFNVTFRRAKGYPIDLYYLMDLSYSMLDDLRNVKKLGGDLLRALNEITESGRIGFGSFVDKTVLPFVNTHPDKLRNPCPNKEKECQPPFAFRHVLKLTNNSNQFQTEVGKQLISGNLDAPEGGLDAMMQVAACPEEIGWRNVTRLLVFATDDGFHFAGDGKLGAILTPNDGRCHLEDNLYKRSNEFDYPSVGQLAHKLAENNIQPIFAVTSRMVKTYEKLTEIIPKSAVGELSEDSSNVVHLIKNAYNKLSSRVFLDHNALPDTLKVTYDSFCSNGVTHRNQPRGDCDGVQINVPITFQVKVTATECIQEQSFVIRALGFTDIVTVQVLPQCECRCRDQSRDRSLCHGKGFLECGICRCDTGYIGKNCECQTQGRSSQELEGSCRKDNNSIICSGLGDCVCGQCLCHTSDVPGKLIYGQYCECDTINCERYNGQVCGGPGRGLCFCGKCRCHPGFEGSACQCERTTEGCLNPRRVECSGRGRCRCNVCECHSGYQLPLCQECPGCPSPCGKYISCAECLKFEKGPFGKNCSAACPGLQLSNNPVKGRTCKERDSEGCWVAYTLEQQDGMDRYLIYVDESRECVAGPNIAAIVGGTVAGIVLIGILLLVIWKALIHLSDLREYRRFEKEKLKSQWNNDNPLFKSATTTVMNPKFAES

[16] = system: Rattus norvegicus; assay: Antirheumatic activity in Lewis rat collagen induced arthritis model assessed as ankle histology at 3 to 30 mg/kg, po bid for 21 days; type: functional, organism-based; summary of the method: as §4
[17] = system: Rattus norvegicus; assay: Antiarthritic activity in Lewis rat collagen induced arthritis model assessed as final paw weight at 3 mg/kg, po bid for 21 days; type: functional, organism-based; design: dose 3 mg/kg; summary of the method: as §4
[18] = system: Rattus norvegicus; assay: Antiarthritic activity in Lewis rat collagen induced arthritis model at 3 to 30 mg/kg, po bid for 21 days; type: functional, organism-based; summary of the method: as §4
[19] = biological target: Integrin alpha-5/beta-1 (Homo sapiens, UniProt P05556+P08648); assay: Inhibition of integrin alpha5beta1 (unknown origin) binding to fibronectin in human THP1 cells after 30 mins by fibronectin mediated cell adhesion assay
Integrin alpha-5/beta-1, sequence (P05556 21-798 limits assumed): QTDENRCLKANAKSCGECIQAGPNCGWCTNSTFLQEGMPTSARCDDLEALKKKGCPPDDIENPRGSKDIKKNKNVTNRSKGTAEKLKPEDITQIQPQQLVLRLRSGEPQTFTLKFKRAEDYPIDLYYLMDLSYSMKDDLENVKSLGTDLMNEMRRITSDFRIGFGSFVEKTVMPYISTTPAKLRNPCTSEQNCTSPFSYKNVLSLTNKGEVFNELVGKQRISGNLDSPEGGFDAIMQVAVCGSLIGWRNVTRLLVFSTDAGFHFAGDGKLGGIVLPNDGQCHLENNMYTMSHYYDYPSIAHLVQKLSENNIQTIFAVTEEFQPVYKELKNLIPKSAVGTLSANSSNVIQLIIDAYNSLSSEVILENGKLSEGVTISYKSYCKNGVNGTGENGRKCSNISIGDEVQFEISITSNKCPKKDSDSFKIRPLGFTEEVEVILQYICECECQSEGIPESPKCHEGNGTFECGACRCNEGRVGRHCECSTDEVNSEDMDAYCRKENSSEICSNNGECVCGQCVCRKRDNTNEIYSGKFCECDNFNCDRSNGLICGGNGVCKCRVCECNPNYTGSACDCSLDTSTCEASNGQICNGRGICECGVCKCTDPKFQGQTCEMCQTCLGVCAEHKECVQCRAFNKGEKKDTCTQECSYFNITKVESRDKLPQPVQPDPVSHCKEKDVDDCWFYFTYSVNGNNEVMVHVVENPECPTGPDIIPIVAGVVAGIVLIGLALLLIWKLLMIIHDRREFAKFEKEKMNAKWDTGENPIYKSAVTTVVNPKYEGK
Integrin alpha-5/beta-1, sequence (P08648 42-894 limits assumed): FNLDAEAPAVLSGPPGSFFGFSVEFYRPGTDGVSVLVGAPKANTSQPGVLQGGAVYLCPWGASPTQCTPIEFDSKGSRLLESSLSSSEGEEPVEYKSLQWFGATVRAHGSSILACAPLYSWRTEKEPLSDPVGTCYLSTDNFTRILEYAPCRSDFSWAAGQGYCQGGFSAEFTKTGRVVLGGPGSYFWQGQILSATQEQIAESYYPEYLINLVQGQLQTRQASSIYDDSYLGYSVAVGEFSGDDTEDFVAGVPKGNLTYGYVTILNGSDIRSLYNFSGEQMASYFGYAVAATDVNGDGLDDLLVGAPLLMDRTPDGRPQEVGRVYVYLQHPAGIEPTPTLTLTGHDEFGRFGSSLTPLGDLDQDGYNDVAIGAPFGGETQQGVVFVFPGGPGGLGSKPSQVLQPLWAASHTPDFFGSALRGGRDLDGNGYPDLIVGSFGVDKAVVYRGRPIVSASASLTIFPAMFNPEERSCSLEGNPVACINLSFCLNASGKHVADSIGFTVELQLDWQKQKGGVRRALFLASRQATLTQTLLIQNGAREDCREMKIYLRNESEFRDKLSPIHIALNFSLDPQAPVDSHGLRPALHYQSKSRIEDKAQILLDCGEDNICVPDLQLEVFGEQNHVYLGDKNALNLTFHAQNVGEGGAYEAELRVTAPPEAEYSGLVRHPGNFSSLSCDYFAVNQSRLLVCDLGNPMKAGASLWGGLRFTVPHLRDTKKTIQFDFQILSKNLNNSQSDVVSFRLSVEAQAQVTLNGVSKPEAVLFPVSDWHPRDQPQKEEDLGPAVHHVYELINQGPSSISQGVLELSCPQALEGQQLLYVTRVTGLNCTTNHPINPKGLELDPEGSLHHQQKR
Integrin alpha-5/beta-1, sequence (P08648 895-1049 limits assumed): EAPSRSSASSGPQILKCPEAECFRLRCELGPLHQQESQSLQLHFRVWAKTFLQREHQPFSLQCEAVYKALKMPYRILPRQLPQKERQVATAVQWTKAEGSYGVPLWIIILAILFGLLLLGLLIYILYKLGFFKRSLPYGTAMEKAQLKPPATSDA

[20] = system: Rattus norvegicus; assay: Antiarthritic activity in Lewis rat collagen induced arthritis model assessed as bone resorbtion at 3 to 30 mg/kg, po bid for 21 days; type: functional, organism-based; summary of the method: as §4
[21] = system: Mus musculus; assay: Inhibition of Eos influx in Black/6 mouse acute pulmonary cellular influx model at 1 mg/kg, po bid administered 1hr prior and 12 hrs post ova/alum challenge on day 28 and 29 relative to alpha4 antibody PS/2; type: functional
Summary of the method: (§5)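 Female Black/6 mice were sensitized i.p. with ova/alum on day 1, boosted on day 14 and challenged with aerosolized ova and alum on days 28 and 29. Dosing was oral gavage (5 ml/kg) twice daily on days 28–29, 1 h before and 12 h after challenge. Reference anti-α4 antibody PS/2 was given iv at 10 mg/kg, 2 h before the first challenge. Bronchoalveolar lavage eosinophils were counted on day 30 (48 h after the first challenge) as % inhibition.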

[22] = system: Rattus norvegicus; assay: Antiarthritic activity in Lewis rat collagen induced arthritis model assessed as inhibition of AUC for ankle swelling at 3 mg/kg, po bid for 21 days; type: functional; details: 504 h, read-out: INH; summary of the method: as §4
[23] = system: Cavia porcellus; assay: Antiinflammatory activity in guinea pig at 30 to 300 mg/kg, po bid for 12 days; type: functional, organism-based
Summary of the method: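 Guinea pig EAE: animals were immunized, and only those with established disease (clinical score >0) were randomized at 16–18 days post-immunization. Oral dosing was bid for 12 days at 30 or 300 mg/kg. Natalizumab was given every other day as comparator. The read-out was clinical score over the treatment period.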

[24] = system: Rattus norvegicus; assay: Antiarthritic activity in Lewis rat collagen induced arthritis model assessed as AUC for ankle swelling at 10 to 30 mg/kg, po bid for 21 days; type: functional, organism-based; summary of the method: as §4
[25] = system: Rattus norvegicus; assay: Antiarthritic activity in Lewis rat collagen induced arthritis model assessed as final paw weight at 10 to 30 mg/kg, po bid for 21 days; type: functional, organism-based; summary of the method: as §4
[26] = biological target: Integrin alpha-V/beta-1 (Homo sapiens, UniProt P05556+P06756); assay: Inhibition of integrin alphaVbeta1 (unknown origin) binding to mouse OPN-HIS after 30 mins by fibronectin mediated cell adhesion assay; type: protein-complex assay
Integrin alpha-V/beta-1, sequence (P05556 21-798 limits assumed): as the sequence (P05556 21-798 limits assumed) above
Integrin alpha-V/beta-1, sequence (P06756 31-889 limits assumed): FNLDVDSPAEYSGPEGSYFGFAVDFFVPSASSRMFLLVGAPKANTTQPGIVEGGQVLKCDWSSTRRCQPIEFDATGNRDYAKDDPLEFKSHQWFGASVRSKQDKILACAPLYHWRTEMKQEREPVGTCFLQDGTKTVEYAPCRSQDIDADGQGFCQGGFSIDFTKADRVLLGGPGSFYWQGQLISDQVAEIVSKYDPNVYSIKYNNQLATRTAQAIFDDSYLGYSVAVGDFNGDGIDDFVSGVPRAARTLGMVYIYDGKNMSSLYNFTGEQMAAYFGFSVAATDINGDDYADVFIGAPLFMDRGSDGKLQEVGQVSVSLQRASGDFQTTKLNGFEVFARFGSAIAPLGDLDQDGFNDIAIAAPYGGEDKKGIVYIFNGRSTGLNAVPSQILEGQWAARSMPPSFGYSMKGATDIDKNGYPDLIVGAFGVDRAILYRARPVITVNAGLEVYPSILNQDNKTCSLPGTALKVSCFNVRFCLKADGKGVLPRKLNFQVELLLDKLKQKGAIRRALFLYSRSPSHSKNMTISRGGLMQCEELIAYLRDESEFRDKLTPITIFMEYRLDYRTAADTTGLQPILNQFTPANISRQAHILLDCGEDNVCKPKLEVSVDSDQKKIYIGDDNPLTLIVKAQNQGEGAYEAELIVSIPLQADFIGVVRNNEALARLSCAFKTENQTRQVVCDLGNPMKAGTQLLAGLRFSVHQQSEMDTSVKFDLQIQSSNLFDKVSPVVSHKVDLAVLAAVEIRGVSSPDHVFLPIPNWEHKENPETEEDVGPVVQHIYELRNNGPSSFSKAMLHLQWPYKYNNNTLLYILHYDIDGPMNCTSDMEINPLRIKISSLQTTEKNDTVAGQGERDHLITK
Integrin alpha-V/beta-1, sequence (P06756 891-1048 limits assumed): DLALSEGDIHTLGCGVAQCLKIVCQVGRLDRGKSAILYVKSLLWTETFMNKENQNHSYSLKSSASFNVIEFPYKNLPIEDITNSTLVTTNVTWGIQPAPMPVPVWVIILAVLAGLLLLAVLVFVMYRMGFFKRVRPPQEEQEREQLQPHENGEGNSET

[27] = system: Mus musculus; assay: Inhibition of Eos influx in Black/6 mouse acute pulmonary cellular influx model at 1 mg/kg, po bid administered 1hr prior and 12 hrs post ova/alum challenge on day 28 and 29 relative to vehicle-treated control; type: functional; summary of the method: as §5
[28] = system: Rattus norvegicus; assay: Antirheumatic activity in Lewis rat collagen induced arthritis model assessed as ankle histology at 0.05 mg/kg, po bid for 21 days; type: functional, organism-based; design: dose 0.05 mg/kg

## CCN(CC)c1ncc(N(CC)S(=O)(=O)c2ccc(F)cc2F)c(N[C@@H](Cc2ccc(OC(=O)N3CCCC3)cc2)C(=O)O)n1
[1]
  AUC: 28000 ng·h/mL
[2]
  IC50: 9 nM
[3]
  concentration at 12 h: 50 ng/mL
[4]
  AUC: 83000 ng·h/mL
[5]
  bioavailability: 34%

## CCN(CC)c1ncc(N(CC)S(=O)(=O)c2ccc(Cl)cc2)c(N[C@@H](Cc2ccc(OC(=O)N(C)C)cc2)C(=O)O)n1
[1]
  AUC: 5100 ng·h/mL
[2]
  IC50: 7 nM
[3]
  concentration at 12 h: 12 ng/mL
[4]
  AUC: 17000 ng·h/mL
[5]
  bioavailability: 33%

## CCN(CC)c1ncc(N(C)S(=O)(=O)c2ccc(F)cc2)c(N[C@@H](Cc2ccc(OC(=O)N(C)C)cc2)C(=O)O)n1
[6]
  IC50: 280 nM
[7]
  inhibition in vivo at 10 mg/kg: 80%
[1]
  AUC: 20000 ng·h/mL
[8]
  inhibition in vivo at 10 mg/kg: 45%
[2]
  IC50: 2 nM
[9]
  IC50: 6 nM
[3]
  concentration at 12 h: 120 ng/mL
[10]
  IC50: 45 nM
[4]
  AUC: 27000 ng·h/mL
[11]
  IC50: 2 nM
[12]
  inhibition in vivo at 3 mg/kg: 3%
[5]
  bioavailability: 74%
[13]
  inhibition in vivo at 3 mg/kg: 5%

## CCN(CC)c1ncc(N(CC)S(=O)(=O)c2ccc(Cl)cc2)c(N[C@@H](Cc2ccc(OC(=O)N3CCCC3)cc2)C(=O)O)n1
[1]
  AUC: 34000 ng·h/mL
[2]
  IC50: 17 nM
[3]
  concentration at 12 h: 100 ng/mL
[4]
  AUC: 110000 ng·h/mL
[5]
  bioavailability: 31%

## CCN(CC)c1ncc(N(C)S(=O)(=O)c2ccc(Cl)cc2)c(N[C@@H](Cc2ccc(OC(=O)N(C)C)cc2)C(=O)O)n1
[1]
  AUC: 23000 ng·h/mL
[2]
  IC50: 3 nM
[3]
  concentration at 12 h: 130 ng/mL
[4]
  AUC: 32000 ng·h/mL
[5]
  bioavailability: 73%

## CCN(CC)c1ncc(N(C)S(=O)(=O)c2ccc(C)cc2)c(N[C@@H](Cc2ccc(OC(=O)N3CCCC3)cc2)C(=O)O)n1
[1]
  AUC: 74000 ng·h/mL
[2]
  IC50: 6 nM
[3]
  concentration at 12 h: 450 ng/mL
[4]
  AUC: 173000 ng·h/mL
[5]
  bioavailability: 43%

## CCN(CC)c1ncc(N(CC)S(=O)(=O)c2ccc(F)cc2)c(N[C@@H](Cc2ccc(OC(=O)N3CCCC3)cc2)C(=O)O)n1
[1]
  AUC: 51000 ng·h/mL
[2]
  IC50: 1 nM
[3]
  concentration at 12 h: 180 ng/mL
[4]
  AUC: 111000 ng·h/mL
[5]
  bioavailability: 46%

## CCN(CC)c1ncc(N(C(C)C)S(=O)(=O)c2ccc(F)cc2)c(N[C@@H](Cc2ccc(OC(=O)N(C)C)cc2)C(=O)O)n1
[2]
  IC50: 5 nM

## CCN(CC)c1ncc(N(C)S(=O)(=O)c2ccc(Cl)cc2)c(N[C@@H](Cc2ccc(OC(=O)N3CCCC3)cc2)C(=O)O)n1
[1]
  AUC: 51000 ng·h/mL
[2]
  IC50: 19 nM
[3]
  concentration at 12 h: 330 ng/mL
[4]
  AUC: 153000 ng·h/mL
[5]
  bioavailability: 33%

## C#CCN(c1cnc(N(CC)CC)nc1N[C@@H](Cc1ccc(OC(=O)N2CCCC2)cc1)C(=O)O)S(=O)(=O)c1ccc(F)cc1
[14]
  Activity: Active
[15]
  IC50: > 30000 nM
[6]
  IC50: 1900 nM
[16]
  Activity: Active
[17]
  Activity: Active
[18]
  Activity: Active
[19]
  IC50: > 30000 nM
[20]
  Activity: Active
[21]
  inhibition in vivo at 1 mg/kg: 0%
[22]
  inhibition in vivo at 3 mg/kg: 15%
[1]
  AUC: 88000 ng·h/mL
[2]
  IC50: 8 nM
[9]
  IC50: 36 nM
[23]
  Activity: Active
[24]
  Activity: Active
[25]
  Activity: Active
[26]
  IC50: 500 nM
[3]
  concentration at 12 h: 1310 ng/mL
[10]
  IC50: 4600 nM
[4]
  AUC: 156000 ng·h/mL
[11]
  IC50: 9 nM
[12]
  inhibition in vivo at 3 mg/kg: 41%
[27]
  inhibition in vivo at 1 mg/kg: 0%
[5]
  bioavailability: 56%
[28]
  Activity: Active
[13]
  inhibition in vivo at 3 mg/kg: 74%
